Test results from ChEMBL document CHEMBL3286113, “New potent antibacterial oxazolidinone (MRX-I) with an improved class safety profile” (J Med Chem, 2014).
Converted amounts (≈) assume the structure as drawn.

Tests used:
Staphylococcus aureus [1] = test: Antibacterial activity against Staphylococcus aureus measured after 10 serial passages; assay type: functional
[2] = Half life in male rat at 5 mg/kg, po; assay type: ADME, organism-based; set-up: dose 5 mg/kg, route oral; settings: in vivo
Rattus norvegicus [3] = test: Toxicity in female rat assessed as effect on mean corpuscular hemoglobin level at 200 to 300 mg/kg/day, po bid administered for 4 weeks (reference value: 19.5 pg); assay type: organism-based; set-up: route oral; settings: in vivo, 672 h
Enterococcus faecium = test: Bacteriostatic activity against vancomycin-resistant Enterococcus faecium; assay type: functional
[4] = Clastogenicity in CHL cells assessed as induction of structural chromosomal aberration at 50 to 400 ug/mL measured over 6 hrs in absence of metabolic activation; assay type: toxicity, cell-based, Cricetulus griseus; settings: chinese hamster
Method in brief: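 Chinese hamster lung cells scored for structural chromosome aberrations with or without metabolic activation. Exposure was 50–400 μg/mL over 6 h, or 25–200 μg/mL over 24 h.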

Rattus norvegicus [5] = test: Toxicity in female rat assessed as effect on neutrophil count at 100 mg/kg/day, po bid administered for 4 weeks (reference value: 22.4%); assay type: organism-based; set-up: route oral; settings: in vivo, 672 h
[6] = Tmax in female rat at 5 mg/kg, po; assay type: ADME, organism-based; set-up: dose 5 mg/kg, route oral; settings: in vivo
Method in brief: (§1)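 Male and female rats received single oral doses of 5, 15 or 45 mg/kg, with 5 mg/kg iv as a reference arm. Tmax was read from the plasma concentration–time profile for each gender.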

Streptococcus pneumoniae = test: Bactericidal activity against penicillin intermediate-sensitive Streptococcus pneumoniae; assay type: functional
L5178Y = test: Mutagenicity in mouse tk +/- L5178Y cells assessed as increase in gene mutation frequency at 62.5 to 1000 ug/mL in absence of S9 fraction
Rattus norvegicus [7] = test: Toxicity in female rat assessed as effect on lymphocyte count at 200 to 300 mg/kg/day, po bid administered for 4 weeks (reference value: 74.8%); assay type: organism-based; set-up: route oral; settings: in vivo, 672 h
Canis familiaris = species on record: Canis familiaris; test: Drug uptake in dog measured over 7 days; assay type: ADME, organism-based, Canis lupus familiaris; settings: in vivo, 168 h
[8] = Half life in po dosed rat; assay type: ADME, organism-based; settings: in vivo
Rattus norvegicus [9] = test: Toxicity in female rat assessed as effect on lymphocyte count at 100 mg/kg/day, po bid administered for 4 weeks (reference value: 74.8%); assay type: organism-based; set-up: route oral; settings: in vivo, 672 h
[10] = tested on: Staphylococcus epidermidis; test: Antibacterial activity against methicillin-resistant Staphylococcus epidermidis; assay type: functional
Streptococcus pyogenes = test: Antibacterial activity against Streptococcus pyogenes; assay type: functional
[11] = Tmax in female rat at 45 mg/kg, po; assay type: ADME, organism-based; set-up: dose 45 mg/kg, route oral; settings: in vivo; method in brief: as §1
[12] = AUC (0 to t) in male rat at 5 mg/kg, po; assay type: ADME, organism-based; set-up: dose 5 mg/kg, route oral; settings: plasma
Method in brief: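 Rat PK by gender, with single oral doses of 5, 15 and 45 mg/kg and an iv dose of 5 mg/kg. Tmax, Cmax, T1/2 and AUC0−t were reported per gender.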

Staphylococcus = test: Antibacterial activity against coagulase-negative Staphylococcus; assay type: functional
Staphylococcus aureus [13] = test: Antibacterial activity against methicillin-resistant Staphylococcus aureus isolate 0612 in po dosed mouse systemic infection model; assay type: functional; settings: isolate 0612, po
[14] = Oral bioavailability in dog; assay type: ADME, organism-based, Canis lupus familiaris; settings: in vivo
[15] = AUC (0 to 24 hrs) in human at 800 mg, po administered as single dose with meal measured on day 1; assay type: ADME, organism-based; set-up: dose 800 mg, time < 24 hr, route oral; settings: plasma
Method in brief: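 Randomized, double-blind, placebo-controlled multiple-dose study in 32 healthy subjects (half male, half female). Subjects took 28 oral doses of 600 or 800 mg over 15 days, each with a meal. A single dose was given on days 1 and 15 for full PK, and doses were given Q12h from day 2 to day 14. AUC0−24 was measured on days 1 and 15.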

Staphylococcus aureus [16] = test: Antibacterial activity against Staphylococcus aureus in po dosed mouse septicemia model; assay type: functional
[17] = AUC (0 to infinity) in fasted human at 600 mg, po administered as single dose; assay type: ADME, organism-based; set-up: dose 600 mg, route oral, time infinity; settings: plasma
Method in brief: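 Single-dose, three-period Latin-square crossover in 12 healthy volunteers (6 of each gender). Each received single oral 300, 600 and 900 mg doses under fasting conditions, with a 1-week washout between doses. PK parameters, including AUC0−inf, came from a noncompartmental model.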

Rattus norvegicus [18] = test: Drug uptake in rat at 20 to 300 mg/kg/day, po bid administered for 4 weeks measured after day 28; assay type: ADME, organism-based; set-up: route oral; settings: in vivo, 672 h
Method in brief: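 Rats, 10 per sex per group, dosed orally twice daily at 20, 100 and 200 mg/kg/day for 4 weeks, then a 4-week recovery. The top dose was raised to 300 mg/kg/day on day 15. Toxicokinetic blood samples were drawn on days 1, 14 and 28.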

MAO-A = MAO-A (Homo sapiens, UniProt P21397); test: Ratio of compound IC50 to linezolid IC50 for human recombinant MAO-A by luciferin-based luminescence assay; assay type: ADME; settings: read-out: Ratio IC50
[19] = Tmax in fasted human at 900 mg, po administered as single dose; assay type: ADME, organism-based; settings: in vivo
Method in brief: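 Randomized single-dose, three-period Latin-square crossover in 12 healthy volunteers (six per gender), fasting. Single oral doses of 300, 600 and 900 mg were separated by a 1-week washout. PK parameters were derived by noncompartmental analysis.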

Mus musculus = test: Dose normalized AUC (0 to t) in po dosed mouse; assay type: ADME, organism-based; settings: in vivo

Chain of MAO-A (P21397 whole entry): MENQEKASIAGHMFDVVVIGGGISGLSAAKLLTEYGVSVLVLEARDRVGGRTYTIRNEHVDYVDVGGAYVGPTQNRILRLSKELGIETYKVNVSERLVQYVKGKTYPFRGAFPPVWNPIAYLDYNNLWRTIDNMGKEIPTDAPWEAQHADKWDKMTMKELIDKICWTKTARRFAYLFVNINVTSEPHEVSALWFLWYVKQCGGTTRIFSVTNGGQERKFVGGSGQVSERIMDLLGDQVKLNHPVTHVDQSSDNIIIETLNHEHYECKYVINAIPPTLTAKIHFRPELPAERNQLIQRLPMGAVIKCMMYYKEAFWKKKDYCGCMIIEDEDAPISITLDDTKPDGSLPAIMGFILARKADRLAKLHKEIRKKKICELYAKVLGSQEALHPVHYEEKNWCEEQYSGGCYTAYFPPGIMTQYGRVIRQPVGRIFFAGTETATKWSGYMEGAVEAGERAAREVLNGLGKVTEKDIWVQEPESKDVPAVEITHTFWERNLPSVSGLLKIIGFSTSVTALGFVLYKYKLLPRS

Structure (SMILES): O=C1C=CN(c2c(F)cc(N3C[C@H](CNc4ccon4)OC3=O)c(F)c2F)CC1 [CONTEZOLID]
- MIC (Staphylococcus aureus [1]): 4 µg/mL (≈ 9.8 µM)
- half-life [2]: 1.08 h
- Activity (Rattus norvegicus [3]): 20.48 pg
- MIC (Enterococcus faecium): 1 µg/mL (≈ 2.45 µM)
- MIC50 (Enterococcus faecium): 1 µg/mL (≈ 2.45 µM)
- MIC90 (Enterococcus faecium): 1 µg/mL (≈ 2.45 µM)
- Activity [4]: Non-toxic
- Activity (Rattus norvegicus [5]): 18.4%
- Tmax [6]: 0.67 h
- MIC50 (Streptococcus pneumoniae): 0.5 µg/mL (≈ 1.22 µM)
- MIC90 (Streptococcus pneumoniae): 0.5 µg/mL (≈ 1.22 µM)
- Activity (L5178Y): Non-toxic
- Activity (Rattus norvegicus [7]): 71.8%
- Drug uptake (Canis familiaris): Not Active
- half-life [8]: 1.5 h
- Activity (Rattus norvegicus [9]): 78.8%
- MIC50 [10]: 0.25 µg/mL (≈ 0.612 µM)
- MIC90 [10]: 0.5 µg/mL (≈ 1.22 µM)
- MIC50 (Streptococcus pyogenes): 0.5 µg/mL (≈ 1.22 µM)
- MIC90 (Streptococcus pyogenes): 1 µg/mL (≈ 2.45 µM)
- Tmax [11]: 1.67 h
- AUC(0-t) [12]: 10200 ng·h/mL
- MIC50 (Staphylococcus): 0.5 µg/mL (≈ 1.22 µM)
- MIC90 (Staphylococcus): 0.5 µg/mL (≈ 1.22 µM)
- ED50 (Staphylococcus aureus [13]): 7.2 mg/kg
- bioavailability [14]: 37%
- AUC(0-t) at 24 h [15]: 91800 ng·h/mL
- ED50 (Staphylococcus aureus [16]): 7.9 mg/kg
- AUC(0-inf) [17]: 48300 ng·h/mL
- Drug uptake (Rattus norvegicus [18]): Not Active
- selectivity ratio (MAO-A): 3
- Tmax [19]: 1.4 h
- AUCt/dose (Mus musculus): 1654 ng·h/mL/mg/kg
